# In ChEMBL document CHEMBL1212759, “Antifungal activity of colistin against mucorales species in vitro and in a murine model of Rhizopus oryzae pulmonary infection” (Antimicrob Agents Chemother, 2010):
# Activity calls are given as the source filed them. No cut-off for these calls is given here.
# How the values were obtained:
# [1] = test system: Rhizopus arrhizus; test: Antimicrobial activity against Rhizopus oryzae at 8 ug/disk after 24 hrs by disk diffusion method; assay type: functional, organism-based
# Outline: (§1)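 Paper disks loaded with 8, 16 or 32 μg colistin were placed on agar plates inoculated with 200 μl of a 10^6 cells/ml R. oryzae spore suspension. After 24 h at 37°C, the diameter of the inhibition zone was measured.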
# [2] = test system: Rhizopus arrhizus; test: Antimicrobial activity against Rhizopus oryzae isolate 6725 after 24 hrs in yeast nitrogen base complete medium by broth microdilution method; assay type: functional, organism-based
# Outline: (§2)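 Microdilution was done in yeast nitrogen base complete medium, with colistin serially diluted 128 to 0.12 μg/ml. Spores were harvested from YAG plates (48–72 h, 37°C), washed, filtered and counted, then added at 0.5 × 10^4 to 4 × 10^4 cells/ml. After 24 h at 37°C, MIC was taken visually as the lowest concentration with complete growth inhibition.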
# [3] = test system: Rhizopus arrhizus; test: Antimicrobial activity against Rhizopus oryzae isolate 3140 after 24 hrs in RMPI 1640 medium by broth microdilution method; assay type: functional, organism-based
# Outline: (§3)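 Colistin was serially diluted from 64 to 0.06 μg/ml in RPMI 1640 with glucamine and without bicarbonate. Fresh spores from 48–72 h YAG plates were added at 0.5 × 10^4 to 4 × 10^4 cells/ml. Plates were incubated 24 h at 37°C. MIC was read visually as the lowest concentration giving 100% growth inhibition.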
# [4] = test system: Rhizopus arrhizus; test: Antimicrobial activity against Rhizopus oryzae isolate 5496 after 24 hrs in RMPI 1640 medium by broth microdilution method; assay type: functional, organism-based; outline: as §3
# [5] = test system: Rhizopus arrhizus; test: Antimicrobial activity against Rhizopus oryzae isolate 5879 after 24 hrs in RMPI 1640 medium by broth microdilution method; assay type: functional, organism-based
# Outline: (§4)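 Broth microdilution in RPMI 1640 with […], without bicarbonate. Colistin was serially diluted 64 to 0.06 μg/ml. Spores came from YAG plates grown 48–72 h at 37°C, were filtered and counted, and were inoculated at 0.5 × 10^4 to 4 × 10^4 cells/ml. Plates were incubated 24 h at 37°C. MIC was read visually as the lowest concentration giving 100% growth inhibition.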
# [6] = test system: Rhizopus microsporus; test: Antimicrobial activity against Rhizopus microsporus isolate 6164 after 24 hrs in yeast nitrogen base complete medium by broth microdilution method; assay type: functional
# Outline: (§5)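 Broth microdilution in YNB complete medium with colistin at 128 to 0.12 μg/ml. Freshly collected spores were inoculated at 0.5 × 10^4 to 4 × 10^4 cells/ml and incubated 24 h at 37°C. MIC was read visually as the lowest concentration with complete (100%) growth inhibition.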
# [7] = test system: Rhizopus homothallicus; test: Antimicrobial activity against Rhizopus homothallicus isolate 5910 after 24 hrs in RMPI 1640 medium by broth microdilution method; assay type: functional; outline: as §3
# [8] = test system: Rhizopus arrhizus; test: Antimicrobial activity against Rhizopus oryzae assessed as plasma membrane disruption-related ATP release at 32 ug/ml after 5 mins by Cell Titer-Glo luminescent assay; assay type: functional, organism-based
# Outline: (§6)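 Spores at 10^7 cells/ml in RPMI 1640 were germinated about 6 h at 37°C. Germlings were resuspended in RPMI with colistin at 8 or 32 μg/ml, or drug-free, and shaken at 37°C. Supernatants taken at 5, 30, 60 and 90 min were assayed for released ATP by CellTiter-Glo luminescence.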
# [9] = test system: Rhizopus; test: Antimicrobial activity against Rhizopus sp. isolate 4523 after 24 hrs in yeast nitrogen base complete medium by broth microdilution method; assay type: functional, organism-based; outline: as §2
# [10] = test system: Mucor circinelloides; test: Antimicrobial activity against Mucor circinelloides isolate 5904 after 24 hrs in RMPI 1640 medium by broth microdilution method; assay type: functional, organism-based; outline: as §3
# [11] = test system: Mucor circinelloides; test: Antimicrobial activity against Mucor circinelloides isolate 4818 after 24 hrs in yeast nitrogen base complete medium by broth microdilution method; assay type: functional, organism-based; outline: as §5
# [12] = test system: Rhizopus arrhizus; test: Antimicrobial activity against Rhizopus oryzae isolate 3140 after 24 hrs in yeast nitrogen base complete medium by broth microdilution method; assay type: functional, organism-based; outline: as §5
# [13] = test system: Rhizopus arrhizus; test: Antimicrobial activity against Rhizopus oryzae at 32 ug/disk after 24 hrs by disk diffusion method; assay type: functional, organism-based; outline: as §1
# [14] = test system: Mucor circinelloides; test: Antimicrobial activity against Mucor circinelloides isolate 4030 after 24 hrs in yeast nitrogen base complete medium by broth microdilution method; assay type: functional, organism-based; outline: as §5
# [15] = test system: Rhizopus homothallicus; test: Antimicrobial activity against Rhizopus homothallicus isolate 5790 after 24 hrs in yeast nitrogen base complete medium by broth microdilution method; assay type: functional; outline: as §5
# [16] = test system: Rhizopus arrhizus; test: Antimicrobial activity against Rhizopus oryzae assessed as reduction in hyphal viability at 8 ug/ml up to 6 hrs by XTT assay; assay type: functional, organism-based
# Outline: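 R. oryzae mycelia were shaken at 37°C in RPMI 1640 with colistin, amphotericin B or both; drug-free RPMI served as control. At 0, 2, 6 and 24 h, pellets received XTT (1 mg) plus menadione (0.17 mg) in 1 ml PBS for 1 h at 37°C, then OD405 was read. Viability is drug OD405 divided by control OD405; at least three experiments.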
# [17] = test system: Rhizopus; test: Antimicrobial activity against Rhizopus sp. isolate 4523 after 24 hrs in RMPI 1640 medium by broth microdilution method; assay type: functional, organism-based; outline: as §4
# [18] = test system: Rhizopus arrhizus; test: Antimicrobial activity against Rhizopus oryzae isolate 5799 after 24 hrs in RMPI 1640 medium by broth microdilution method; assay type: functional, organism-based; outline: as §3
# [19] = test system: Rhizopus arrhizus; test: Antimicrobial activity against Rhizopus oryzae assessed as plasma membrane disruption-related ATP release at 8 ug/ml after 30 mins by Cell Titer-Glo luminescent assay; assay type: functional, organism-based; outline: as §6
# [20] = test system: Cunninghamella bertholletiae; test: Antimicrobial activity against Cunninghamella bertholletiae isolate 6694 after 24 hrs in RMPI 1640 medium by broth microdilution method; assay type: functional, organism-based; outline: as §3
# [21] = test system: Rhizopus homothallicus; test: Antimicrobial activity against Rhizopus homothallicus isolate 5790 after 24 hrs in RMPI 1640 medium by broth microdilution method; assay type: functional; outline: as §3
# [22] = test system: Rhizopus arrhizus; test: Antimicrobial activity against Rhizopus oryzae isolate 6725 after 24 hrs in RMPI 1640 medium by broth microdilution method; assay type: functional, organism-based; outline: as §4
# [23] = test system: Rhizopus arrhizus; test: Antimicrobial activity against Rhizopus oryzae isolate 5799 after 24 hrs in yeast nitrogen base complete medium by broth microdilution method; assay type: functional, organism-based; outline: as §2
# [24] = test system: Mucor circinelloides; test: Antimicrobial activity against Mucor circinelloides isolate 4030 after 24 hrs in RMPI 1640 medium by broth microdilution method; assay type: functional, organism-based; outline: as §3
# [25] = test system: Rhizopus homothallicus; test: Antimicrobial activity against Rhizopus homothallicus isolate 6360 after 24 hrs in RMPI 1640 medium by broth microdilution method; assay type: functional; outline: as §3
# [26] = test system: Rhizopus arrhizus; test: Antimicrobial activity against Rhizopus oryzae at 16 ug/disk after 24 hrs by disk diffusion method; assay type: functional, organism-based; outline: as §1
# [27] = test system: Rhizopus arrhizus; test: Antimicrobial activity against Rhizopus oryzae isolate 4153 after 24 hrs in yeast nitrogen base complete medium by broth microdilution method; assay type: functional, organism-based; outline: as §5
# [28] = test system: Rhizopus arrhizus; test: Antimicrobial activity against Rhizopus oryzae assessed as plasma membrane disruption-related ATP release at 32 ug/ml after 30 mins by Cell Titer-Glo luminescent assay; assay type: functional, organism-based; outline: as §6
sequence,measurement,setting,value
COLISTIN,inhibition zone (IZ),[1],18 mm
same,MFC,[2],> 128 µg/mL
same,MIC,[2],128 µg/mL
same,MFC,[3],32 µg/mL
same,MIC,[3],16 µg/mL
same,MFC,[4],32 µg/mL
same,MIC,[4],16 µg/mL
same,MFC,[5],32 µg/mL
same,MIC,[5],32 µg/mL
same,MFC,[6],> 128 µg/mL
same,MIC,[6],128 µg/mL
same,MFC,[7],32 µg/mL
same,MIC,[7],32 µg/mL
same,Activity,[8],Active
same,MFC,[9],> 128 µg/mL
same,MIC,[9],128 µg/mL
same,MFC,[10],64 µg/mL
same,MIC,[10],16 µg/mL
same,MFC,[11],> 128 µg/mL
same,MIC,[11],128 µg/mL
same,MFC,[12],> 128 µg/mL
same,MIC,[12],128 µg/mL
same,inhibition zone (IZ),[13],21 mm
same,MFC,[14],> 128 µg/mL
same,MIC,[14],128 µg/mL
same,MFC,[15],> 128 µg/mL
same,MIC,[15],128 µg/mL
same,inhibition,[16],45%
same,MFC,[17],64 µg/mL
same,MIC,[17],16 µg/mL
same,MFC,[18],32 µg/mL
same,MIC,[18],8 µg/mL
same,Activity,[19],Active
same,MFC,[20],64 µg/mL
same,MIC,[20],16 µg/mL
same,MFC,[21],64 µg/mL
same,MIC,[21],16 µg/mL
same,MFC,[22],32 µg/mL
same,MIC,[22],16 µg/mL
same,MFC,[23],> 128 µg/mL
same,MIC,[23],128 µg/mL
same,MFC,[24],64 µg/mL
same,MIC,[24],16 µg/mL
same,MFC,[25],64 µg/mL
same,MIC,[25],32 µg/mL
same,inhibition zone (IZ),[26],19 mm
same,MFC,[27],> 128 µg/mL
same,MIC,[27],128 µg/mL
same,Activity,[28],Active
